According to ChEMBL document CHEMBL4393719, “Tetrahydro-3-benzazepines with fluorinated side chains as NMDA and σ1 receptor antagonists: Synthesis, receptor affinity, selectivity and antiallodynic activity” (Eur J Med Chem, 2019):

Tests used:
Homo sapiens = organism: Homo sapiens; assay: Displacement of [3H] ifenprodil from GluN2B/GluN1a (unknown origin) expressed in mouse L(tk-) cell membranes at 10^-10 to 10^-5 mol/L incubated for 120 mins by scintillation counting method relative to control
In short: (§1)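 Membranes from mouse L(tk-) cells co-transfected with dexamethasone-inducible GluN1a/GluN2B (1:5), induced 24 h with 4 μM dexamethasone plus 4 μM ketamine.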

[1] = biological target: Sigma non-opioid intracellular receptor 1 (Cavia porcellus) (UniProt Q60492); assay: Displacement of [3H]-(+)-pentazocine from sigma1 receptor in guinea pig brain cortex membranes at 10^-10 to 10^-5 mol/L incubated for 120 mins by scintillation counting method relative to control; format: cell membranes
Chain of Sigma non-opioid intracellular receptor 1 (Cavia porcellus) (Q60492 whole entry): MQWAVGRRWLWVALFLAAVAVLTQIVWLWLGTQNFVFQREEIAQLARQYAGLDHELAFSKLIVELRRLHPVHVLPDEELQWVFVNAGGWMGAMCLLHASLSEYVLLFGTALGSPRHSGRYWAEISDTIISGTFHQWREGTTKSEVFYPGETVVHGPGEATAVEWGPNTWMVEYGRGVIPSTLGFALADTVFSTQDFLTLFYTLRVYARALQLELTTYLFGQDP

[2] = biological target: Sigma intracellular receptor 2 (Rattus norvegicus) (UniProt Q5U3Y7); assay: Displacement of [3H]-di-o-tolylguanidine from sigma2 receptor in rat liver membranes at 10^-10 to 10^-5 mol/L incubated for 120 mins by scintillation counting method relative to control; format: cell membranes
Chain of Sigma intracellular receptor 2 (Rattus norvegicus) (Q5U3Y7 whole entry): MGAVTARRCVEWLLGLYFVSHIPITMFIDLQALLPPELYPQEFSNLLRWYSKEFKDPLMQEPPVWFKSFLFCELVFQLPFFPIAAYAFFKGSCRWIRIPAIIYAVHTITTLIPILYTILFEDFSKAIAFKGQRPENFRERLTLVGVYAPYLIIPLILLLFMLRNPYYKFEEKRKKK

Sus scrofa [3] = organism: Sus scrofa; settings: at 1 µM
[4] = Displacement of [3H] ifenprodil from GluN2B/GluN1a (unknown origin) expressed in mouse L(tk-) cell membranes incubated for 120 mins by scintillation counting method; set-up: species or system Homo sapiens; in short: as §1
Sus scrofa [5] = organism: Sus scrofa; assay: Displacement of [3H]-(+)-MK-801 from NMDA PCP binding site in pig brain cortex membrane at 10 uM incubated for 180 mins by scintillation counting method relative to control; format: cell membranes

SMILES	inhibition (Homo sapiens)	inhibition [1]	inhibition [2]	inhibition (Sus scrofa [3])	Ki [4]	inhibition (Sus scrofa [5])
COc1ccc2c(c1)CCN1CC2OC1C(F)CCc1ccccc1 (stereo unspecified)	8%	0%	0%	0%	–	–
COc1ccc2c(c1)CCN(CCCCc1ccccc1)CC2O (stereo unspecified)	–	–	–	–	706 nM	22%
